Sampled rows, rich in hits. Any-hit rate of the full collection: about 27%.
CYP2C9 act – CYP2C9 (human) activation. P11712. actives 1.4% (n = 96,000). activation factor at 5 µM. recombinant CYP2C9, luciferin-H conversion, luminescence; active compounds read high; factor 1 = untreated enzyme, 0 = blocked;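 active = activation factor of 2 or more for CYP2C9 at a 5 µM dose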
CYP2C9 inh – blocks human cytochrome P450 2C9; CYP2C9 Supersomes, luciferin-H conversion, luminescence; inhibition, % at 5 µM; actives 20% (n = 96,000); AID 777;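 active = blocking of liver enzyme CYP2C9 beyond about 50% at 5 µM, limit read from the data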
CYP2C19 inhib – inhibitors of human CYP2C19; P33261; CYP2C19 Supersomes, luciferin-H EGE luminescence, 30 min; AID 778; inhibition, % at 5 µM; actives 21% (n = 96,000);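 active = CYP2C19 inhibition above a set limit at 5 µM in the primary screen, cut at about 50% in these data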
CYP2C19 activ – activators of human cytochrome P450 2C19. 96,000 tested, under 10 active. AID 1025. activation factor at 5 µM. P33261. recombinant CYP2C19, luciferin-H EGE luminescence; active compounds read high; 0 = fully inhibited enzyme, 1 = untreated enzyme;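 active = activation factor of at least 2 at 5 µM in the primary screen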
Cav3 T inh – inhibitors of human Cav3.2 T-type calcium channel; O95180; actives 4% (n = 100,000); Cav3.2-expressing cells, Fluo-4 calcium fluorescence FDSS; active compounds read low; B-score at 10 µM;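 active = single-dose well whose peak fluorescence ratio is a statistical outlier from its plate by either plate-standardised score or position-corrected B-score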
HIV Rev-RRE inh – HIV Rev-RRE protein-RNA interaction inhibition; actives 0.79% (n = 97,000); P05866; inhibition, % at 8 µM; Rev peptide-RRE RNA binding, FRET;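 active = inhibition above the screen-wide mean plus 3 SD, cut at about 35% in these data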
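Test system – labelled RRE RNA duplex and labelled Rev peptide · Reagent – labelled Rev peptide · Doses – one concentration, 8 µM nominal · Incubation – 5 + 15 min at 25 °C · Signal – FRET fluorescence readout · Read-out basis – % inhibition of FRET ratio versus controls · Control set – DMSO wells as 0% and neomycin B wells as 100% inhibition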
Hits are given with their value; i = inactive; nt = no result shown.

SMILES	CYP2C9 act	CYP2C9 inh	CYP2C19 inhib	CYP2C19 activ	Cav3 T inh	HIV Rev-RRE inh
CCCC/C=C/C(NC(=O)CCc1ccccc1)c1ccccc1 (configuration not stated)	nt	nt	nt	nt	i	nt
COc1ccc(CNC(=O)COC(=O)c2cc(-c3ccco3)nc3ccccc23)cc1	i	i	i	i	nt	i
CC1CC(C)CN(CCCNC(=O)C2CCC(=O)N2C2CCCC2)C1 (configuration not stated)	i	i	i	i	i	i
CCOc1ccc(S(=O)(=O)n2cnc3cc(C)c(C)cc32)cc1	i	i	i	i	i	i
CCCCn1nnc(NC(=O)Cc2ccc(Cl)cc2)n1	i	i	i	i	i	i
CCC(=O)Nc1ccc2c(c1)C(=O)N(C)C2=O	i	i	i	i	i	i
COC(=O)c1ccc(NC(=O)CCN2CCN(c3ccccc3)CC2)cc1	i	55	i	i	i	i
CCOc1ccc(-c2nnc(SCC(=O)N(CC)CC)n2N)cc1	2.1	i	i	i	nt	i
CCOC(=O)C(NC(=O)c1ccccc1)(Nc1cc(C)on1)C(F)(F)F (configuration not stated)	i	i	62	i	i	i
Nc1ccc(S(=O)(=O)N2CCCc3ccccc32)cc1	3.7	i	74	i	i	i
N#Cc1c2n(c(=O)[nH]c1=O)CCCCC2	nt	nt	nt	nt	i	i
Cc1cc(C)c2nc(-c3ccccn3)cc(C(=O)Nc3cc(C)on3)c2c1	i	i	i	i	i	i
N#CC1=C(N)Oc2ccccc2C12C(=O)Nc1n[nH]c(-c3ccccc3)c12 (configuration not stated)	i	54	i	i	i	i
COc1cccc(C(=O)Nc2ccc(C)cc2)c1	i	i	i	i	i	i
Cc1cc(CCN2CCC(=O)NC2=O)ccc1OC(C)C	i	i	51	i	i	i
CN(Cc1nc(-c2ccccn2)no1)S(=O)(=O)c1ccccc1	i	i	64	i	i	i
COc1ccc(NC(=O)C2CCCN(S(=O)(=O)c3c(C)[nH]c(=O)[nH]c3=O)C2)cc1 (configuration not stated)	i	i	i	i	i	i
Cc1cccn2c(=O)c3cc(C(=O)NCCCn4ccnc4)n(C)c3nc12	i	60	i	i	nt	nt
CCSc1nnc(NC(=O)NCC(F)(F)F)s1	i	i	i	i	i	nt
Cc1ccc(NS(=O)(=O)c2ccc(C)c(C(=O)N3CCN(C)CC3)c2)cc1	i	i	i	i	i	i
Cc1cc(C)n(Cc2ccc(NC(=O)c3ccc(COc4ccccc4Br)cc3)cc2)n1	i	77	i	i	nt	i
Cc1cc(C)c(S(=O)(=O)N2CCN(c3nc4c(c(=O)n(C)c(=O)n4C)n3C)CC2)c(C)c1	i	i	i	i	nt	nt
CCC(=O)Nc1ccc2c(c1)C(=O)c1ccccc1C2=O	i	58	i	i	i	i
Brc1ccc(-c2nn3c(-c4ccco4)nnc3s2)o1	i	i	i	i	i	i
CC(C)CC(NC(=O)OC(C)(C)C)c1cn([C@@H](CCC(=O)OC(C)(C)C)C(=O)N2CCN(C(=O)OC(C)(C)C)CC2)nn1 (some centres not stated)	nt	nt	nt	nt	i	nt
SMILES	CYP2C9 act	CYP2C9 inh	CYP2C19 inhib	CYP2C19 activ	Cav3 T inh	HIV Rev-RRE inh
CCOc1ccc(CCNC(=O)C2CCCN(C(=O)N(C)C)C2)cc1OCC (configuration not stated)	nt	nt	nt	nt	i	i
CN(Cc1nc(-c2ccncc2)no1)S(=O)(=O)c1ccccc1	i	72	99	i	i	i
Cc1ccc(S(=O)(=O)N[C@H](C(=O)Oc2ccc3c(C(F)(F)F)cc(=O)oc3c2)c2ccccc2)cc1	i	i	i	i	i	58.2
C=C(C)COc1ccc(-c2[nH]ncc2-c2ccccc2)c(O)c1	i	83	i	i	i	i
CCc1nnc(NC(=O)CN2CCN(c3ccc(Cl)cc3)CC2)s1	nt	nt	nt	nt	nt	i
Cc1ccc(NC(=O)CC2S/C(=N/c3nccs3)N(C)C2=O)cc1C (configuration not stated)	i	78.7	85.7	i	i	i
COc1ccc(C(c2nnnn2CC2CCCO2)N2CCN(c3cccc(C)c3C)CC2)cc1 (configuration not stated)	i	65.6	i	i	-3.74	i
O=C(NCCCCc1ccccc1)C1CC(c2ccccc2C(F)(F)F)=NO1 (configuration not stated)	nt	nt	nt	nt	i	nt
COC(=O)c1cc(NC(=O)Nc2ccccc2OC)cc(C(=O)OC)c1	i	i	i	i	i	i
COc1cccc(-c2csc(N3CCN(C(=S)Nc4ccccc4OC)CC3)n2)c1	i	i	70	i	i	i
CCCCCCCCCCCCN1[C@@H](CC(=O)OC)c2cc(F)ccc2S1(=O)=O	nt	nt	nt	nt	i	nt
CCSCc1nnc(SCC(=O)Nc2nc3ccccc3s2)n1C	i	63	i	i	i	i
O=C(Nc1ccc(F)cc1)c1cc(S(=O)(=O)Nc2ccc(F)cc2)cs1	i	90	77	i	-5.8	i
OC(CN(c1ccccc1)c1ccccc1)Cn1cnc2ccccc21 (configuration not stated)	i	98	96	i	-5	i
C=CCSc1nnc(NC(=O)COc2ccc3ccccc3c2)s1	i	i	i	i	i	i
CC12CC(c3ccccc3O1)N(C(=O)c1ccc(Br)o1)C(=O)N2c1ccccc1 (configuration not stated)	i	62	i	i	i	i
O=C(CSc1nnc2c(Cl)cc(C(F)(F)F)cn12)Nc1ccc2c(c1)OCO2	i	i	i	i	i	i
CCCCC(OC(=O)c1cc2occc2n1C)C(=O)NCC1CCCO1 (configuration not stated)	i	i	i	i	i	i
c1ccc(Cc2nc3ccccc3o2)cc1	i	i	i	i	i	i
CC1(C)Cc2c(C#N)c(SCC(=O)c3ccccc3)nc(N3CCOCC3)c2CS1	i	98.4	81.2	i	i	i
CCOC(=O)C1C(=O)C(C(=O)OCC)C(c2cccnc2)NC1c1cccnc1 (configuration not stated)	i	i	i	i	i	i
Cc1noc(C)c1CSc1nnc2scc(-c3ccc(Cl)cc3)n12	i	i	i	i	i	i
Clc1ccccc1COc1ccccc1-c1nnco1	i	50	i	i	i	i
O=C(CCSCCC(=O)NCc1cccs1)NCc1cccs1	i	62	i	i	i	nt
COc1ccc(N2CCN(C(=O)CSc3ccccc3N)CC2)cc1	i	69	58	i	i	i
SMILES	CYP2C9 act	CYP2C9 inh	CYP2C19 inhib	CYP2C19 activ	Cav3 T inh	HIV Rev-RRE inh
Cc1ccc(Nc2nc3nonc3nc2N(C)C)cc1	i	i	i	i	i	i
CCC(=O)Nc1nc(=S)ss1	i	99	i	i	i	i
O=C1CCCC2=C1C(c1ccco1)Nc1ccc(C(=O)c3ccccc3)cc1N2 (configuration not stated)	i	i	i	i	-3.6	i
O=C(Cc1coc(-c2ccc(F)cc2)n1)NCc1ccccc1	i	i	i	i	i	nt
CC12CCC(C(=O)Nc3nccs3)(OC1=O)C2(C)C (configuration not stated)	i	i	i	i	i	i
O=C1CCc2cc(S(=O)(=O)N3CCN(c4cccc(C(F)(F)F)c4)CC3)ccc2N1	i	i	i	i	i	i
